Assay results as given in ChEMBL document CHEMBL1124086, “Inhibition of copper-dependent amine oxidases by some hydrazides of pyrrol-1-ylbenzoic and pyrrol-1-ylphenylacetic acids” (J Med Chem, 1988).

Tests used:
[1] = Ki value measured for the inhibition of copper dependent amine oxidase in bovine plasma; format: cell-free
In short: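 Bovine plasma amine oxidase, 36 µg/mL (0.2 µM), in 0.1 M phosphate buffer, pH 7.2. Benzylamine at 0.5, 2.5 and 5 mM, with no preincubation. Rate measured as benzaldehyde formed per minute at 37 °C. Apparent Ki taken from Dixon plots.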

[2] = Effect on placental diamine oxidase (0.1 uM) after 0 min of incubation at pH 7.2; parameters: species or system Homo sapiens; conditions: read-out: I50
In short: (§1)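 Purified human placental diamine oxidase at 0.1 µM in 0.1 M phosphate buffer, pH 7.2, at 37 °C. Inhibitor added at zero time. After preincubation, saturating 3 mM p-[(dimethylamino)methyl]benzylamine added. Product aldehyde followed at 250 nm (E = 10.400 M-1 cm-1). I50 is the concentration giving 50% loss of activity. Two experiments in duplicate.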

[3] = Effect on placental diamine oxidase (0.1 uM) after 30 min of incubation at pH 7.2; parameters: species or system Homo sapiens; conditions: read-out: I50; in short: as §1
[4] = Ki value measured for the inhibition of human placenta diamine oxidase
In short: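 Human placental diamine oxidase, 47 µg/mL (0.2 µM), in 0.1 M phosphate buffer, pH 7.2, with no preincubation. […] oxidation followed at 250 nm at 37 °C. Apparent Ki estimated from Dixon plots.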

Rattus norvegicus [5] = species on record: Rattus norvegicus; assay: Brain mitochondrial activity measured at 0 min of incubation at 1 uM concentration; format: functional
In short: (§2)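 Rat brain mitochondria isolated by differential centrifugation of homogenates in 0.25 M sucrose, pH 7.4, then suspended in 0.1 M phosphate buffer, pH 7.2, at 37 °C. Inhibitor added at zero time, then saturating 1 mM kynuramine added after the incubation period. MAO activity read fluorimetrically. Percent inhibition reported from three experiments in duplicate.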

Rattus norvegicus [6] = species on record: Rattus norvegicus; assay: Brain mitochondrial activity measured at 0 min of incubation at 10 uM concentration; format: functional; in short: as §2
Rattus norvegicus [7] = species on record: Rattus norvegicus; assay: Brain mitochondrial activity measured at 0 min of incubation at 100 uM concentration; format: functional; in short: as §2
Rattus norvegicus [8] = species on record: Rattus norvegicus; assay: Brain mitochondrial activity measured at 120 min of incubation at 1 uM concentration; format: functional; in short: as §2
Rattus norvegicus [9] = species on record: Rattus norvegicus; assay: Brain mitochondrial activity measured at 120 min of incubation at 10 uM concentration; format: functional; in short: as §2
Rattus norvegicus [10] = species on record: Rattus norvegicus; assay: Brain mitochondrial activity measured at 120 min of incubation at 100 uM concentration; format: functional; in short: as §2
[11] = Effect on plasma amine oxidase (0.1 uM) after 15 min of incubation at pH 7.2; format: cell-free; conditions: 0.25 h, read-out: I50
In short: (§3)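 Purified bovine plasma amine oxidase at 0.1 µM in 0.1 M phosphate buffer, pH 7.2, at 37 °C. Inhibitor added at zero time and preincubated. Saturating 3 mM benzylamine then added and benzaldehyde formation read at 250 nm (E = 12.500 M-1 cm-1). I50 is the concentration halving activity. Two experiments in duplicate.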

[12] = Effect on plasma amine oxidase (0.1 uM) after 30 min of incubation at pH 7.2; format: cell-free; conditions: 0.5 h, read-out: I50; in short: as §3
[13] = Effect on plasma amine oxidase (0.1 uM) after 0 min of incubation at pH 7.2; format: cell-free; conditions: 0 h, read-out: I50; in short: as §3
[14] = Effect on plasma amine oxidase (0.1 uM) after 60 min of incubation at pH 7.2; format: cell-free; conditions: 1 h, read-out: I50; in short: as §3

Row | SMILES | Ki [1] [µM] | IC50 [2] [µM] | IC50 [3] [µM] | Ki [4] [µM] | IC50 [11] [µM] | IC50 [12] [µM] | IC50 [13] [µM] | IC50 [14] [µM] | Inhibition (Rattus norvegicus [5]) [%] | Inhibition (Rattus norvegicus [6]) [%] | Inhibition (Rattus norvegicus [7]) [%] | Inhibition (Rattus norvegicus [8]) [%] | Inhibition (Rattus norvegicus [9]) [%] | Inhibition (Rattus norvegicus [10]) [%]
1 | Cc1ccc(C)n1-c1ccc(CC(=O)NN)cc1 | 10 | 100 | 50 |  |  |  |  |  | 0 | 0 | 2 | 0 | 0 | 3
2 | NNC(=O)c1cccc(-n2cccc2)c1 | 85 | 100 | 100 | 110 |  |  |  |  | 0 | 0 | 0 | 0 | 5 | 8
3 | NNC(=O)c1ccccc1-n1cccc1 | 300 | 100 | 100 | 250 |  |  |  |  | 0 | 0 | 0 | 3 | 5 | 6
4 | NNC(=O)c1ccc(-n2cccc2)cc1 | 80 | 200 | 50 | 100 |  |  |  |  | 0 | 0 | 0 | 2 | 16 | 18
5 | NNC(=O)c1ccncc1 [ISONIAZID] |  |  |  |  | 10 | 10 | 100 | 5 | 12 | 14 | 19 | 16 | 16 | 22

More lines, main results first:

Row | Ki [1] [µM] | IC50 [2] [µM] | IC50 [3] [µM] | Ki [4] [µM] | IC50 [11] [µM] | IC50 [12] [µM] | IC50 [13] [µM] | IC50 [14] [µM] | SMILES | Inhibition (Rattus norvegicus [5]) [%] | Inhibition (Rattus norvegicus [6]) [%] | Inhibition (Rattus norvegicus [7]) [%] | Inhibition (Rattus norvegicus [8]) [%] | Inhibition (Rattus norvegicus [9]) [%] | Inhibition (Rattus norvegicus [10]) [%]
6 | 0.7 | 50 | 10 | 100 |  |  |  |  | NNC(=O)Cc1cccc(-n2cccc2)c1 | 0 | 2 | 3 | 0 | 3 | 15
7 | 0.8 | 50 | 10 | 10 |  |  |  |  | CC(C)=NNC(=O)Cc1ccc(-n2cccc2)cc1 | 0 | 0 | 0 | 12 | 12 | 18
8 | 0.5 | 10 | 10 | 10 |  |  |  |  | NNC(=O)Cc1ccc(-n2cccc2)cc1 | 0 | 0 | 6 | 2 | 4 | 9
